pIC50: −log10 of the molar value.

Among the data in ChEMBL document CHEMBL2034961, “Kinase inhibitory potencies and in vitro antiproliferative activities of N-10 substituted pyrrolo[2,3-a]carbazole derivatives” (Bioorg Med Chem Lett, 2012) are Activity and IC50 values, retold here.

Assay [1] has as its target T1, Serine/threonine-protein kinase pim-1 (Homo sapiens, UniProt P11309). Kind of assay: Inhibition of Pim-1 using RSRHSSYPAGT as substrate assessed as residual activity at 10 uM after 30 mins. In a few lines:
(§1)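 Each Pim isoform (Pim-1, Pim-2, Pim-3) was assayed in duplicate by a previously published method. Compounds were tested at single concentrations of 10 and 1, and results are given as percent residual kinase activity.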
Target sequence in this assay (P11309 whole entry, looked up, canonical isoform): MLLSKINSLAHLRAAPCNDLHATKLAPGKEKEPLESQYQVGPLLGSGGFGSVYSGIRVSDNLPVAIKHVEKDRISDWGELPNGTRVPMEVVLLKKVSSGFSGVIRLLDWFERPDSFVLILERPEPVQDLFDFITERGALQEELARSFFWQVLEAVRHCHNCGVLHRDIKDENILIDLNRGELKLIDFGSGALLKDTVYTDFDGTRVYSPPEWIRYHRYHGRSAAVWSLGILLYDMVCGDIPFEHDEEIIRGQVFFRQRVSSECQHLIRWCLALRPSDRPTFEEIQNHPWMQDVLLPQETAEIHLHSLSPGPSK

Assay [2] deals with T1, Serine/threonine-protein kinase pim-1. The experiment in a line: Inhibition of Pim-1 using RSRHSSYPAGT as substrate assessed as residual activity at 1 uM after 30 mins. In a few lines: as §1
Target sequence in this assay (P11309 whole entry, looked up, canonical isoform): as above
Assay [3] shares this target. Kind of assay: Inhibition of Pim-1 using RSRHSSYPAGT as substrate after 30 mins. The method, boiled down:
(§2)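 Kinase assays on each Pim isoform were run in duplicate by a previously published method.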
Target sequence in this assay (P11309 whole entry, canonical isoform): as the sequence (P11309 whole entry, looked up, canonical isoform) above

The target of assay [4] is Serine/threonine-protein kinase pim-2 (Homo sapiens) (UniProt Q9P1W9). Kind of assay: Inhibition of Pim-2 using RSRHSSYPAGT as substrate assessed as residual activity at 10 uM after 30 mins. The method, boiled down:
as §1

Assay [5] shares this target. The experiment in a line: Inhibition of Pim-2 using RSRHSSYPAGT as substrate assessed as residual activity at 1 uM after 30 mins. The method, boiled down:
as §1

The target of assay [6] is T2, Serine/threonine-protein kinase pim-3 (Homo sapiens, UniProt Q86V86). The experiment in a line: Inhibition of Pim-3 using RSRHSSYPAGT as substrate assessed as residual activity at 10 uM after 30 mins. The method, boiled down: as §1
Assay [7] deals with T2, Serine/threonine-protein kinase pim-3. The experiment in a line: Inhibition of Pim-3 using RSRHSSYPAGT as substrate assessed as residual activity at 1 uM after 30 mins. In a few lines:
as §1

For assay [8] the target is unchanged. Kind of assay: Inhibition of Pim-3 using RSRHSSYPAGT as substrate after 30 mins. In a few lines: as §2
Assay [9] in a line: Cytotoxicity against human fibroblasts by resazurin reduction test. In kind it is cell-based. The following applies: Fibroblast. In a few lines: (§3)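 Antiproliferative effect read by resazurin reduction. Cells were a human fibroblast primary culture, PA1 (ovarian carcinoma), and PC3 and DU145 (prostatic carcinoma).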
(The colour change of resazurin is a common sign of viable cells or microbes.)

The next assay has as its system PA-1. The experiment in a line: Cytotoxicity against human PA1 cells by resazurin reduction test. In kind it is functional, cell-based. In a few lines: as §3
The subject of the next assay is PC-3. Kind of assay: Cytotoxicity against human PC3 cells by resazurin reduction test. In kind it is functional, cell-based. In a few lines:
as §3

Another assay relates to DU-145. The experiment in a line: Cytotoxicity against human DU145 cells by resazurin reduction test. In kind it is functional, cell-based. In a few lines: as §3

Chain of Serine/threonine-protein kinase pim-2 (Homo sapiens) (Q9P1W9 whole entry, looked up): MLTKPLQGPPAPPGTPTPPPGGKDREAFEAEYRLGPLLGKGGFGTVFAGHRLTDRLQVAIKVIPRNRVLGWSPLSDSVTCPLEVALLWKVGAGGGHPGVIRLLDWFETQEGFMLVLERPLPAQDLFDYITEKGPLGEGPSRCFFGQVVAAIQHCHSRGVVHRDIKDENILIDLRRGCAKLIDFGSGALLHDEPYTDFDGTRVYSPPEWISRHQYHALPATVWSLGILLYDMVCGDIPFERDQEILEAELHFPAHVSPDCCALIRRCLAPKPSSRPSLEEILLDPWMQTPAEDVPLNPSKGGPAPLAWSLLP

For orientation: pIC50 means the negative decadic logarithm of the IC50, by convention in mol/L. For the compound `CC(C)(C)OC(=O)NCCCCn1c2ccccc2c2ccc3c(C=O)c[nH]c3c21`, the Activity in assay [1] worked out at 4%; in assay [2] it was 23%; in assay [4], 54%; in [5] it was 97%; in assay [6], 3%; in [7], 16%. For the same compound, the negative-log IC50 (pIC50) in assay [3] was 6.33; in [8], 6.70; in [9] it was 4.76; in the assay with PA-1, 4.83; with PC-3, 4.88; in the assay on DU-145, 4.91.

Regarding `N#CCCCCn1c2ccccc2c2ccc3c(C=O)c[nH]c3c21`, the Activity came out at 1% in assay [1]; 3% in assay [2]; 40% in assay [4]; 32% in [5]; 2% in assay [6]; 3% in [7]. In addition, the pIC50 in [3] is 7.34; in assay [8], 7.39; in assay [9], 4.84; in the assay with PA-1, 5.10; in the assay on PC-3, 4.80; in the assay with DU-145, 4.70.

In the case of `CN(C)CCCCn1c2ccccc2c2ccc3c(C=O)c[nH]c3c21`, the Activity in assay [1] was found to be 10%; in [2], 24%; in [4] it was 22%; in assay [5] it was 74%; in [6], 1%; in assay [7], 7%. Besides, the pIC50 was 7.12 in [3]; 7.10 in assay [8]; 6.20 in [9]; 6.31 in the assay with PA-1; 6.19 in the assay with PC-3; 6.02 in the assay with DU-145.
